According to ChEMBL document CHEMBL1649105, “Development of Selective LH Receptor Agonists by Heterodimerization with a FSH Receptor Antagonist” (ACS Med Chem Lett, 2011):
Active and inactive are the calls of the source. No cut-off for these calls is given here.

Tests used:
[1] = molecular target: T1, Follicle-stimulating hormone receptor (Homo sapiens, UniProt P23945); experiment: Agonist activity at human FSHR receptor expressed in CHO-K1 cells assessed as stimulation of luciferase activity by CRE-driven luciferase reporter gene assay; type: functional, cell-based
T1 sequence (P23945 whole entry): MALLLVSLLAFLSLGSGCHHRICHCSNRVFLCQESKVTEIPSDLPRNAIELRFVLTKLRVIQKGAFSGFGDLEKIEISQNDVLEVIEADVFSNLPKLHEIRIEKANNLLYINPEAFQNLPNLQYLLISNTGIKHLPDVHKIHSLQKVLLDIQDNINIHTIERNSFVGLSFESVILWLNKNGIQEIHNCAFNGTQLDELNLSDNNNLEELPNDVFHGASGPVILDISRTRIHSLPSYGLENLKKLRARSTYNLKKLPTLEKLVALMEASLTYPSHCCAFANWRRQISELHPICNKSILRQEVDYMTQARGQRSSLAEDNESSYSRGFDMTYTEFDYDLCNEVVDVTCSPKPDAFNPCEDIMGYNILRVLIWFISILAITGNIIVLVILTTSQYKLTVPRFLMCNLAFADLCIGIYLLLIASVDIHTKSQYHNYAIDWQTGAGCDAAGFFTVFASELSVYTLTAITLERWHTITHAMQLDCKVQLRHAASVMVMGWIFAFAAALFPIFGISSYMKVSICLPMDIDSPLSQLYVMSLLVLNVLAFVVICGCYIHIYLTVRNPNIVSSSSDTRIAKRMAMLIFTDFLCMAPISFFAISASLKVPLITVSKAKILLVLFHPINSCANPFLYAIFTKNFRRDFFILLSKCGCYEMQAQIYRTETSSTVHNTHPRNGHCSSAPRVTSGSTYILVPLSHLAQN
Outline: (§1)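 EC50 or IC50 values were fitted from concentration–effect curves. Data come from two independent experiments, each run in duplicate, with SD generally below 0.3.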

[2] = molecular target: T2, Lutropin-choriogonadotropic hormone receptor (Homo sapiens, UniProt P22888); experiment: Agonist activity at human LH receptor expressed in CHO-K1 cells assessed as stimulation of luciferase activity by CRE-driven luciferase reporter gene assay; type: functional, cell-based; outline: as §1
[3] = molecular target: T2, Lutropin-choriogonadotropic hormone receptor; experiment: Antagonist activity at human LH receptor expressed in CHO-K1 cells assessed as inhibition of LH-induced luciferase activity by CRE-driven luciferase reporter gene assay; type: functional, cell-based
[4] = molecular target: T1, Follicle-stimulating hormone receptor; experiment: Antagonist activity at human FSHR receptor expressed in CHO-K1 cells assessed as inhibition of FSH-induced luciferase activity by CRE-driven luciferase reporter gene assay relative to control
[5] = molecular target: T3, Follicle-stimulating hormone receptor (Homo sapiens) (UniProt P23945); experiment: Agonist activity at human FSHR receptor expressed in CHO-K1 cells assessed as stimulation of luciferase activity by CRE-driven luciferase reporter gene assay relative to control; type: functional, cell-based
T3 sequence (whole entry): T1 sequence (P23945 whole entry)

[6] = molecular target: T3, Follicle-stimulating hormone receptor (Homo sapiens); experiment: Antagonist activity at human FSHR receptor expressed in CHO-K1 cells assessed as inhibition of FSH-induced luciferase activity at 10 uM by CRE-driven luciferase reporter gene assay relative to control
[7] = molecular target: T3, Follicle-stimulating hormone receptor (Homo sapiens); experiment: Agonist activity at human FSHR receptor expressed in CHO-K1 cells assessed as stimulation of luciferase activity at 10 uM by CRE-driven luciferase reporter gene assay relative to control; type: functional, cell-based

T2 sequence (P22888 whole entry): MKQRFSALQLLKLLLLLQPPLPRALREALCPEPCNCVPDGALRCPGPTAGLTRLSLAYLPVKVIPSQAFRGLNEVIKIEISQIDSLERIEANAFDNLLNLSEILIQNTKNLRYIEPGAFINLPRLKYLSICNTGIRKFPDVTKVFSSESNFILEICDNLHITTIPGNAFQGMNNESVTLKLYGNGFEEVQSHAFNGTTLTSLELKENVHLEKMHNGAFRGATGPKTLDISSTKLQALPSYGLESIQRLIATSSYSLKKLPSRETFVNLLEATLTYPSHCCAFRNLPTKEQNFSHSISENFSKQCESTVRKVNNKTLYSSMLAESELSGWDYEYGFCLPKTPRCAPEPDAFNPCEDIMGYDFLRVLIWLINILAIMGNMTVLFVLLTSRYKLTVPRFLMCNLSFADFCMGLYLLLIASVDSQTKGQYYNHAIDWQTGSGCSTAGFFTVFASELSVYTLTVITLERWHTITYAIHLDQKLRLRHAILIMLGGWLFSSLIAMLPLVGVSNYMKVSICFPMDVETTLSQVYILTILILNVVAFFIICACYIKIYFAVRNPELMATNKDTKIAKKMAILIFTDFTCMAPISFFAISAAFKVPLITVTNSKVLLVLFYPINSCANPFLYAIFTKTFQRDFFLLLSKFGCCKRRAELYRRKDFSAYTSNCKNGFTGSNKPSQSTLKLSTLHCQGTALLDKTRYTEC

C#CCNC(=O)CNc1cccc(-c2nc(SC)nc3sc(C(=O)NC(C)(C)C)c(N)c23)c1
EC50 ([1]; read-out: EC50): 126 nM | EC50 ([2]; read-out: EC50): 1 nM | inhibition [3]: inactive | IC50 ([4]; cho-k1): Not Active | Emax [5]: 78%

CSc1nc(-c2cccc(NCC(=O)NCc3cn(CCOCCOCCOCCn4cc(COc5ccc([C@@]6(C)CC(C)(C)N(C(C)=O)c7ccc(NC(=O)c8ccc(-c9ccccc9)cc8)cc76)cc5)nn4)nn3)c2)c2c(N)c(C(=O)NC(C)(C)C)sc2n1
Imax [6]: 65% | EC50 ([1]; cho-k1): Not Active | EC50 ([2]; read-out: EC50): 61 nM | inhibition [3]: inactive | IC50 ([4]; read-out: IC50): 1660 nM

CC(=O)N1c2ccc(NC(=O)c3ccc(-c4ccccc4)cc3)cc2[C@@](C)(c2ccc(OCc3cn(CCOCCOCCN=[N+]=[N-])nn3)cc2)CC1(C)C
EC50 ([1]; cho-k1): Not Active | EC50 ([2]; cho-k1): Not Active | inhibition [3]: inactive | IC50 ([4]; read-out: IC50): 324 nM

CSc1nc(-c2cccc(NCC(=O)NCc3cn(CCOCCOCCOCCn4cc(COc5ccc([C@]6(C)CC(C)(C)N(C(C)=O)c7ccc(NC(=O)c8ccc(-c9ccccc9)cc8)cc76)cc5)nn4)nn3)c2)c2c(N)c(C(=O)NC(C)(C)C)sc2n1
EC50 ([2]; read-out: EC50): 57 nM | inhibition [3]: inactive | IC50 ([4]; cho-k1): Not Active | Emax [7]: 31%

CSc1nc(-c2cccc(NCC(=O)NCc3cn(CCOCCOCCOCCOCCn4cc(COc5ccc([C@]6(C)CC(C)(C)N(C(C)=O)c7ccc(NC(=O)c8ccc(-c9ccccc9)cc8)cc76)cc5)nn4)nn3)c2)c2c(N)c(C(=O)NC(C)(C)C)sc2n1
EC50 ([2]; read-out: EC50): 39 nM | inhibition [3]: inactive | IC50 ([4]; cho-k1): Not Active | Emax [7]: 39%

CSc1nc(-c2cccc(NCC(=O)NCc3cn(CCOCCn4cc(COc5ccc([C@]6(C)CC(C)(C)N(C(C)=O)c7ccc(NC(=O)c8ccc(-c9ccccc9)cc8)cc76)cc5)nn4)nn3)c2)c2c(N)c(C(=O)NC(C)(C)C)sc2n1
EC50 ([2]; read-out: EC50): 80 nM | inhibition [3]: inactive | IC50 ([4]; cho-k1): Not Active | Emax [7]: 44%

CSc1nc(-c2cccc(NCC(=O)NCc3cn(CCOCCOCCN=[N+]=[N-])nn3)c2)c2c(N)c(C(=O)NC(C)(C)C)sc2n1
EC50 ([1]; read-out: EC50): 397 nM | EC50 ([2]; read-out: EC50): 5 nM | inhibition [3]: inactive | IC50 ([4]; cho-k1): Not Active | Emax [5]: 81%

CSc1nc(-c2cccc(NCC(=O)NCc3cn(CCOCCOCCn4cc(COc5ccc([C@]6(C)CC(C)(C)N(C(C)=O)c7ccc(NC(=O)c8ccc(-c9ccccc9)cc8)cc76)cc5)nn4)nn3)c2)c2c(N)c(C(=O)NC(C)(C)C)sc2n1
EC50 ([2]; read-out: EC50): 75 nM | inhibition [3]: inactive | IC50 ([4]; cho-k1): Not Active | Emax [7]: 18%

C#CCOc1ccc([C@@]2(C)CC(C)(C)N(C(C)=O)c3ccc(NC(=O)c4ccc(-c5ccccc5)cc4)cc32)cc1
EC50 ([1]; cho-k1): Not Active | EC50 ([2]; cho-k1): Not Active | inhibition [3]: inactive | IC50 ([4]; read-out: IC50): 39 nM

CSc1nc(-c2cccc(NCC(=O)NCc3cn(CCOCCOCCn4cc(COc5ccc([C@@]6(C)CC(C)(C)N(C(C)=O)c7ccc(NC(=O)c8ccc(-c9ccccc9)cc8)cc76)cc5)nn4)nn3)c2)c2c(N)c(C(=O)NC(C)(C)C)sc2n1
Imax [6]: 73% | EC50 ([1]; cho-k1): Not Active | EC50 ([2]; read-out: EC50): 43 nM | inhibition [3]: inactive | IC50 ([4]; read-out: IC50): 920 nM

CSc1nc(-c2cccc(NCC(=O)NCc3cn(CCOCCOCCOCCOCCn4cc(COc5ccc([C@@]6(C)CC(C)(C)N(C(C)=O)c7ccc(NC(=O)c8ccc(-c9ccccc9)cc8)cc76)cc5)nn4)nn3)c2)c2c(N)c(C(=O)NC(C)(C)C)sc2n1
Imax [6]: 72% | EC50 ([1]; cho-k1): Not Active | EC50 ([2]; read-out: EC50): 55 nM | inhibition [3]: inactive | IC50 ([4]; read-out: IC50): 1020 nM

CSc1nc(-c2cccc(NCC(=O)NCc3cn(CCn4cc(COc5ccc([C@]6(C)CC(C)(C)N(C(C)=O)c7ccc(NC(=O)c8ccc(-c9ccccc9)cc8)cc76)cc5)nn4)nn3)c2)c2c(N)c(C(=O)NC(C)(C)C)sc2n1
EC50 ([2]; read-out: EC50): 24 nM | inhibition [3]: inactive | IC50 ([4]; cho-k1): Not Active | Emax [7]: 43%

CSc1nc(-c2cccc(NCC(=O)NCc3cn(CCn4cc(COc5ccc([C@@]6(C)CC(C)(C)N(C(C)=O)c7ccc(NC(=O)c8ccc(-c9ccccc9)cc8)cc76)cc5)nn4)nn3)c2)c2c(N)c(C(=O)NC(C)(C)C)sc2n1
Imax [6]: 65% | EC50 ([1]; cho-k1): Not Active | EC50 ([2]; read-out: EC50): 10 nM | inhibition [3]: inactive

CSc1nc(-c2cccc(NCC(=O)NCc3cn(CCOCCn4cc(COc5ccc([C@@]6(C)CC(C)(C)N(C(C)=O)c7ccc(NC(=O)c8ccc(-c9ccccc9)cc8)cc76)cc5)nn4)nn3)c2)c2c(N)c(C(=O)NC(C)(C)C)sc2n1
Imax [6]: 75% | EC50 ([1]; cho-k1): Not Active | EC50 ([2]; read-out: EC50): 27 nM | inhibition [3]: inactive
